Results on 20 compounds are retold here after PubChem BioAssay AID2247 (Johns Hopkins Ion Channel Center, 2010).

The whole screen tested about 300,000 compounds, of which about 1,200 (0.4%) were called active.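 How the source made its calls: active means B-score over 3 SD under the library average, no early fluorescence shift, positive overall ratio signal; inactive means the rest.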 Only a selection was taken, and actives are over-represented in it overall.

Sequence of Short transient receptor potential channel 4 (Mus musculus) (Q9QUQ5 whole entry, looked up): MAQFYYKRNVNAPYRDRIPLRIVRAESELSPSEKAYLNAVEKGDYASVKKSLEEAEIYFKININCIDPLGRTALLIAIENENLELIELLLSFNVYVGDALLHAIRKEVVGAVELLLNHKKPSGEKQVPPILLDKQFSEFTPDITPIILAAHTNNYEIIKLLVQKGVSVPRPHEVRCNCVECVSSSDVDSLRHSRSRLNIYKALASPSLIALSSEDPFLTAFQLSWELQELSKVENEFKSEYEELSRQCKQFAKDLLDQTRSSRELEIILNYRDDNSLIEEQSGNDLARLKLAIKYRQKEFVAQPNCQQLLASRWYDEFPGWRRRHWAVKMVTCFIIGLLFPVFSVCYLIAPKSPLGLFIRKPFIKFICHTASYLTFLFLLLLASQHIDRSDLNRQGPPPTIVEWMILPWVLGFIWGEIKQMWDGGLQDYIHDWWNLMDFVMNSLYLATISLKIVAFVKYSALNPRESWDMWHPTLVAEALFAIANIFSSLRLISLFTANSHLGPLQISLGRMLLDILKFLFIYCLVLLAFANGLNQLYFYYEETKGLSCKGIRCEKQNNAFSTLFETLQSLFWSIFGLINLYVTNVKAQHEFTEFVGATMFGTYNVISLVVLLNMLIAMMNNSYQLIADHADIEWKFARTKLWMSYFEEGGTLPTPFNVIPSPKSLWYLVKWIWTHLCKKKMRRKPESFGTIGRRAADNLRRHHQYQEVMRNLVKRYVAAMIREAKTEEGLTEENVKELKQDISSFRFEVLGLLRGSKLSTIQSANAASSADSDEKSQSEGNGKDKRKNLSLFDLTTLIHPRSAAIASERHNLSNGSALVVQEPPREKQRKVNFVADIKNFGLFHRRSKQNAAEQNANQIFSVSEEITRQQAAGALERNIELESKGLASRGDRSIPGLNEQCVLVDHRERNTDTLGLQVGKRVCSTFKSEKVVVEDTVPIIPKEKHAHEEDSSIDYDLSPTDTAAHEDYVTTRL

This assay addresses Short transient receptor potential channel 4 (Mus musculus) (UniProt Q9QUQ5). Kind of assay: inhibitors of mouse TRPC4 channel, primary screen, Fluo4 calcium, HEK293 TRPC4beta/mu-opioid cells (AID 2247). The conditions noted are these: DAMGO-evoked Fluo4 calcium flux, at 10 µM; stronger effect = lower value. In short, it runs like this:
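Assay system: Stable TRPC4beta/mu-opioid receptor HEK293 cells | Reagent: DAMGO in two steps, submaximal then maximal | Compound dosing: Single concentration per test compound | Signal: Fluo4 Ca2+ flux fluorescence | Evaluation: Per-well B score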
On to `Cc1ccc(C2CN(C)CC2C(=O)c2ccc(F)cc2)cc1` (stereo not given), for which the B-score is -6 (active).

Consider `COc1ccc(C(=O)C2CN(C)CC2C(=O)c2ccc(OC)cc2)cc1` (stereo not given), for which the B-score entry was “inactive”.

In the case of `COC(=O)C1=C(c2cc3ccccc3s2)C[C@@H]2CC[C@H]1N2C(=O)NCc1cccc2ccccc12`, the B-score entry is “inactive”.

Consider `CC(=O)N(C1=NCCCS1)c1ccccc1F`, for which the B-score entry was “inactive”.

Regarding `CCOC(=O)C1(CCc2ccccc2)CCN(Cc2ccco2)CC1`, the B-score is -8 (active).

For `CCC(=NCc1ccco1)c1c(O)n(Cc2ccccc2)c(=O)[nH]c1=O`, the B-score entry was “inactive”.

Turning to `CCOc1cccc(=NC2CCCCC2)c2c(C)[nH]c(C)c12`, the B-score entry was “inactive”.

Turning to `OCC#CC[N+]1(CC#Cc2ccccc2)CCCC1`, the B-score entry was “inactive”.

For the compound `COC(=O)C1=C(c2cc3ccccc3s2)C[C@@H]2CC[C@H]1N2C(=O)NCCO`, the B-score is -6 (active).

Regarding `O=c1[nH]c(CN2CC=C(c3ccccc3)CC2)nc2scc(-c3cccs3)c12`, the B-score entry is “inactive”.

`COc1ccc(N=Cc2c(O)n(C)c(=O)[nH]c2=O)cc1`: the B-score result is “inactive”.

Turning to `CN(C)CC1CCCCC1=O` (stereo not given), the B-score entry is “inactive”.

Regarding `c1ccc(CCN2CCC3(CC2)OCCO3)cc1`, the B-score result was “inactive”.

As for `CCOC(=O)C1(Cc2ccc(Cl)cc2)CCN(C(C)CCn2cccn2)CC1` (stereo not given), the B-score was -6 (active).

Regarding `CSc1ccc(C(=O)C2CCCN(Cc3ccn[nH]3)C2)cc1` (stereo not given), the B-score entry is “inactive”.

For `COc1ccc(CN2CCN(c3ccccc3F)CC2)c(OC)c1`, the B-score entry was “inactive”.

Turning to `CNCC(O)c1cc(F)c(OCc2ccccc2)c(OCc2ccccc2)c1F` (stereo not given), the B-score entry was “inactive”.

Turning to `CN1CCC(OC(=O)c2cccc(F)c2)CC1`, the B-score result is “inactive”.

On to `COC(=O)C1=C(c2cc3ccccc3s2)C[C@@H]2CC[C@H]1N2C(=O)NC(C)C`, for which the B-score entry is “inactive”.

As for `N#CC1=C(N)Oc2c(c(=O)oc3ccccc23)C1c1ccccc1OC(=O)c1cccs1` (stereo not given), the B-score result is “inactive”.
